Measurements from different studies.
Read-out: metabolic stability
Species: human

Cc1[nH]c(C)c(S(=O)(=O)Nc2ccc(S(F)(F)(F)(F)F)cc2)c1C(=O)N1CCC(F)(F)C1
half-life (liver microsomes): 26.3 min

CC(=O)c1c(C)c2cnc(Nc3ccc(C4CCN(CCS(C)(=O)=O)CC4)cn3)nc2n(C2CCCC2)c1=O
half-life (liver S9): 85.6 min

C[C@]12CC[C@H]3[C@@H](CCC4=CC(=O)CC[C@@]43C)[C@@H]1CC[C@@H]2O
half-life (liver microsomes): 21.7 min

O=c1[nH]c2ccccc2n1C1CCN(CCCC(c2ccc(F)cc2)c2ccc(F)cc2)CC1
half-life (liver microsomes; 100 ng/mL): 201 min

CC(C)CC(=O)OC[C@H]1O[C@@](C#N)(c2ccc3c(N)ncnn23)[C@H](O)[C@@H]1O
half-life (hepatocytes): < 4.36 min

CC(c1cncnc1)n1c(=S)[nH]c2ccc(Cl)cc2c1=O (stereo not shown)
half-life (liver microsomes; 1 µM, pH 7.4): > 186 min

Cc1[nH]c(C)c(S(=O)(=O)Nc2ccc(S(=O)(=O)F)c(Cl)c2)c1C(=O)N1CCC(F)(F)C1
half-life (liver microsomes): 22 min

Cc1ncc2n1-c1ccc(Cl)cc1C(c1ccccc1F)=NC2
half-life (hepatocytes): 92.6 min

C#Cc1nc(C(=O)N2CCC(NC(=O)c3cnc(-c4ccccc4)s3)(c3nc4ccccc4n3C)CC2)cs1
half-life (liver microsomes): ~20 min

O=c1c2cc(Cl)c(CO)cc2[nH]c(=S)n1Cc1cncnc1
half-life (liver microsomes; 1 µM, pH 7.4): 71.8 min
